From PubChem BioAssay AID488992 (Sanford-Burnham Center for Chemical Genomics, 2010)
The source made the active and inactive calls.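 How the source made its calls: active means IC50 below 20 µM; inactive means the rest.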

Target: Apelin receptor (Homo sapiens) (UniProt P35414)
Assay: apelin receptor inhibitor analogs – cell-based, luminescence, set 3, SAR follow-up (AID 488992)
Details: CHO-K1 AGTRL-1 PathHunter beta-arrestin
Procedure, shortened: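 System: CHO-K1 cells with ProLink-tagged APJ and arrestin–enzyme-acceptor fusion. Also added: apelin-13, 10 nM final. Doses: test compounds as dose-response series. Times: overnight cell seeding, 90 min compound-agonist exposure at 25 °C. Measured by: luminescence from beta-gal complementation, read 60 min after detection reagent.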

Apelin receptor (Homo sapiens), sequence (P35414 whole entry, looked up): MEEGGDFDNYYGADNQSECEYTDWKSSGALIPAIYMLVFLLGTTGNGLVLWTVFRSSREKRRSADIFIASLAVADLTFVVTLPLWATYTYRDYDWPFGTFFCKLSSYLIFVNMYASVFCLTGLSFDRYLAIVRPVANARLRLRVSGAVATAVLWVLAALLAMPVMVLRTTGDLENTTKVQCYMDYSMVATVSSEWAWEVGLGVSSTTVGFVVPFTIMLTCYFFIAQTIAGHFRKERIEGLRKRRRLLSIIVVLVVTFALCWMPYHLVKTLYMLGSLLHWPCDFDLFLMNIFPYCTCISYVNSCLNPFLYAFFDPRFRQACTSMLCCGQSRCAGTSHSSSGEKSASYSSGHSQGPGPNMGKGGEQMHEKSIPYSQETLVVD

IC50	SMILES
> 79 µM (inactive)	Cc1ccnc(SCc2cc(=O)c(OC(=O)c3ccno3)co2)n1
> 79 µM (inactive)	Cc1ccnc(SCc2cc(=O)c(OCc3ccc(Cl)c([N+](=O)[O-])c3)co2)n1
> 79 µM (inactive)	O=C(Nc1ccc(CSc2ncccn2)cc1)c1ccccc1
> 79 µM (inactive)	Cc1ccnc(SCc2cc(=O)c(OC(=O)c3ccc([N+](=O)[O-])o3)co2)n1
> 79 µM (inactive)	COc1cc(CSc2nc(C)cc(C)n2)ccc1OC(=O)c1ccc([N+](=O)[O-])cc1
> 79 µM (inactive)	COc1cc(CSc2nc(C)cc(C)n2)ccc1OC(=O)c1ccccc1
> 79 µM (inactive)	Cc1ccnc(SCc2cc(=O)c(OC(=O)C(C)C)co2)n1
> 79 µM (inactive)	Cc1ccnc(SCc2cc(=O)c(OC(=O)C(C)(C)C)co2)n1
> 79 µM (inactive)	COc1cc(CSc2nc(C)cc(C)n2)ccc1OC(=O)c1cccnc1
> 79 µM (inactive)	CC(=O)Oc1coc(CSc2nccc(C)n2)cc1=O
